Assay results from different studies.
Each line is one published result; the experiments were not run side by side.
Target: Serine/threonine-protein kinase Sgk2 (SGK2, Homo sapiens, UniProt Q9HBY8)
Residues used in one study (Q9HBY8 1-367): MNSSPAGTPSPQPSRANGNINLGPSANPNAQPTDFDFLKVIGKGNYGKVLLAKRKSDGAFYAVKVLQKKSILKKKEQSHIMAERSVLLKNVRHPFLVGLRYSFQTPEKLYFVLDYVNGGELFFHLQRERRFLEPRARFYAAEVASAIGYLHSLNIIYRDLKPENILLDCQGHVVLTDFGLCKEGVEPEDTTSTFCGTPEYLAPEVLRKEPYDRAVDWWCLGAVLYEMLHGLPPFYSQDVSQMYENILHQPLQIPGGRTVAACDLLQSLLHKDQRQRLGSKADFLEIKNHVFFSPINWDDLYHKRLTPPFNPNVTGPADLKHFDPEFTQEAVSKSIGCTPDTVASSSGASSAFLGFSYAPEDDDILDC

CN(CCCC(F)(F)F)c1nccc(-c2cnn3ncccc23)n1
remaining binding (binding; 1 µM): 93%

O=C(c1ccc(Nc2ncc(Cl)c(-c3ccc(Cl)s3)n2)cc1)N1CCC(N2CCCC2)CC1
remaining binding (binding, competition with immobilised ligand; 1 µM): 100%

Cc1cnn2ncc(-c3ccnc(N(C)C)n3)c2c1
remaining binding (binding; 1 µM): 84%

c1cncc(-c2cccc(Nc3nccc(NC4CCCCC4)n3)c2)c1
remaining binding (binding, competition with immobilised ligand; 10 µM): 95%

c1cnn2ncc(-c3ccnc(N4CCC45COC5)n3)c2c1
remaining binding (binding; 1 µM): 65%

CC(=O)N1CCC(c2ccc(C(=O)NC(=N)N)cc2C(F)(F)F)CC1
remaining binding (cell-free assay, competition with immobilised ligand; 1 µM): 100%

CNC(=O)[C@@H]1CC[C@@H](n2c(-c3ccc4cnccc4c3)nc3ccc(C(=O)NCc4cccc(C(N)=O)c4)cc32)C1
remaining binding (binding, competition with immobilised ligand; 1 µM): 100%

FC(F)(F)Oc1cccc(-c2cnc3ccc(-c4ccncc4)nn23)c1
remaining binding (binding, competition with immobilised ligand; 5 µM): 77%

COCCOc1nc(-c2ccc(Cl)nc2)nc2c1CN(C(=O)c1ncn3ccccc13)CC2
remaining binding (cell-free assay, competition with immobilised ligand; 0.1 µM): 88%

O=C(NCCCN1CCOCC1)c1ccc(Nc2ncc(Cl)c(-c3ccc(Cl)s3)n2)cc1
remaining binding (binding, competition with immobilised ligand; 1 µM): 100%

CCCOc1ccc([C@@H]2[C@@H](C(=O)O)[C@H](c3ccc4c(c3)OCO4)CN2CC(=O)Nc2c(CC)cccc2CC)cc1
remaining binding (cell-free assay, competition with immobilised ligand; 1 µM): 69%

O=C(Nc1c[nH]nc1C(=O)NC1CCNCC1)c1cc(F)cc(F)c1
remaining binding (binding, competition with immobilised ligand; 1 µM): 93%

O=C(Nc1cccnn1)N1CC(C/C=C/c2cncc(Oc3ccc(C(F)(F)F)cn3)n2)C1
remaining binding (cell-free assay, competition with immobilised ligand; 1 µM): 74%

Nc1ncc2c(n1)-c1c([nH]c3ccc(C#CC4CC4)cc13)CCCC2
remaining binding (binding, competition with immobilised ligand; 1 µM): 96%

O=C(c1ccc(Nc2nccc(-c3cc4ccccc4s3)n2)cc1)N1CCC(N2CCCC2)CC1
remaining binding (binding, competition with immobilised ligand; 1 µM): 47%

CN(C)c1ncc(F)c(-c2cnn3ncccc23)n1
remaining binding (binding; 1 µM): 72%

CC1=C(C#N)C(c2ccc3c(c2)c(NC(=O)c2ccccc2C)nn3C)C(C#N)=C(C)N1
remaining binding (cell-free assay, competition with immobilised ligand; 1 µM): 73%

CC1CCCN1c1nccc(-c2cnn3ncccc23)n1 (stereo not drawn)
remaining binding (binding; 1 µM): 94%

COc1cnc(Nc2cccc(S(N)(=O)=O)c2)nc1N1CCN(c2ccccc2)C(=O)C1
remaining binding (binding, competition with immobilised ligand; 1 µM): 83%

C[C@H]1CCN(c2nccc(-c3cnn4ncccc34)n2)C1
remaining binding (binding; 1 µM): 65%

O=C(NCc1ncc(C(F)(F)F)cc1Cl)c1ccc2c(c1)C1(CCS(=O)(=O)CC1)[C@H](C1CC1)N2S(=O)(=O)c1ccc(F)cc1
remaining binding (cell-free assay, competition with immobilised ligand; 1 µM): 83%
